Sampled rows, rich in hits. Any-hit rate of the full collection: about 2.3%.
PLC-beta3 inh: human PLC-beta3 inhibitors, primary screen, biochemical, fluorescence; 1-phosphatidylinositol 4,5-bisphosphate phosphodiesterase beta-3 (Homo sapiens), Q01970; Purified PLC-beta3, fluorogenic substrate; inhibition, % at 12.2 µM; 370,000 compounds, 0.18% hits; in the data active = inhibition above about 11%;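 also: 0% = median of compound wells on plate and 100% = full blocker control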
PLCg1 inh: PLC-gamma1 enzyme inhibitors, primary screen, biochemical, fluorescence, purified enzyme | 1-phosphatidylinositol 4,5-bisphosphate phosphodiesterase gamma-1 (Homo sapiens), P19174 | fluorogenic substrate | inhibition, % at 12.2 µM | 370,000 compounds, 0.84% hits
ADAM17 inh: ADAM17 inhibitors, primary screen, biochemical, QFRET; Disintegrin and metalloproteinase domain-containing protein 17 (Homo sapiens), P78536; inhibition, % at 6.95 µM; recombinant ADAM17, EDANS/DABCYL FRET peptide cleavage; 370,000 compounds, 0.83% hits; AID 720648, 2013;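 active = inhibition above the mean of compounds lying between control limits plus 3 SD, set per campaign, cut at about 8.5% in these data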;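 also: 0% = DMSO-only wells as the low control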
DDE Tn6 FP inh: inhibitors of Tn6 peptide binding to fibrin DD(E), primary screen, biochemical, fluorescence polarization, human fibrin, Tn6 probe; AID 720509, 2013; 370,000 compounds, 0.21% hits; Fibrin DD(E) TRITC-Tn6 fluorescence polarization displacement; Fibrinogen beta chain (Homo sapiens), P02675; inhibition, % at 8.3 µM;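 active = inhibition above a per-campaign cutoff: mean of compounds within control limits plus 3 SD, cut at about 15% in these data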;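 also: 0% = median of all compound wells on the plate and 100% = blocking peptide control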
ADAM10 inh: human ADAM10 inhibitors, primary screen, biochemical, QFRET, HTS. Disintegrin and metalloproteinase domain-containing protein 10 (Homo sapiens), O14672. recombinant ADAM10, EDANS/DABCYL FRET peptide cleavage, 3 h. inhibition, % at 7 µM. 370,000 compounds, 0.62% hits. AID 720582, 2013;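 active = inhibition above a per-campaign cutoff equal to the mean of compounds falling between control-based bounds plus 3 SD, cut at about 20% in these data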;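 also: 0% = DMSO wells while the 100% control is not disclosed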
Target sequence (O14672 214-748 limits assumed): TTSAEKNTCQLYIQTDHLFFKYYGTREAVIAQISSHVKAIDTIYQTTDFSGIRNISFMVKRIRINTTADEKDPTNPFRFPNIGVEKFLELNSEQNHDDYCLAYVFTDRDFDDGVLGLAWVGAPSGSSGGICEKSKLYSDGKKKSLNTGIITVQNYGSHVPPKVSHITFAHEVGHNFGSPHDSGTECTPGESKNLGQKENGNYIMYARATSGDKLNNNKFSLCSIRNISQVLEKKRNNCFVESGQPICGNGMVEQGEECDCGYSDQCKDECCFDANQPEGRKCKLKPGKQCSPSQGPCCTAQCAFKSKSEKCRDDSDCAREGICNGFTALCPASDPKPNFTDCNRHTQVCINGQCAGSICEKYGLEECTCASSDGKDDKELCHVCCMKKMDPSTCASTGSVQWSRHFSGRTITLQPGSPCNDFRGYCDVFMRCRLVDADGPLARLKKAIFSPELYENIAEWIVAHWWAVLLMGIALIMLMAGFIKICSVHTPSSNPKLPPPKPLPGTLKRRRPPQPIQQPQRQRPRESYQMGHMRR
Tn7 DDE FP: inhibitors of Tn7 peptide binding to fibrin DD(E), primary screen, biochemical, fluorescence polarization, human fibrin, Tn7 probe; AID 720508, 2013; 370,000 compounds, 0.13% hits; FP displacement of FITC-Tn7 peptide from fibrin DD(E); 0% = median of compound wells per plate; inhibition, % at 8.3 µM;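 active = inhibition above the mean of compounds falling within the control limits plus 3 SD of them, cut at about 14% in these data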;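 also: 0% = plate median of compound wells and 100% = 10 µM Aha-Tn7 peptide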
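System: human fibrin DD(E); quantity: Fibrin-DD(E) at 2 µM final; also added: fluorescent Tn7 probe at 0.1 µM; compound dosing: single nominal test concentration of 8.3 µM per compound; schedule: 10 min preincubation, 3 h with tracer, room temperature; detection: fluorescence polarization of the labelled Tn7 tracer; repeats: one replicate per compound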
ADAM10 confirm: human ADAM10 inhibitors, confirmation, biochemical, QFRET, triplicate; 2,100 compounds, 1% hits; ADAM10 QFRET peptide cleavage, EDANS fluorescence; inhibition, % at 6.95 µM; shares compounds with ADAM10 inh;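 active = inhibition above about 20% chosen separately for each screening run, limit read from the data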;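 also: 0% = DMSO wells and 100% = marimastat wells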
ADAM17 counter: ADAM17 inhibitors, counter-screen for ADAM10 exosite inhibitor project, biochemical, QFRET, high throughput; shares compounds with ADAM10 inh; ADAM17 QFRET peptide cleavage, EDANS fluorescence; inhibition, % at 6.95 µM; 2,100 compounds, 0.5% hits; AID 743214, 2013;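 active = mean triplicate inhibition above the solvent-only control wells' mean plus 3 SD, cut at about 12% in these data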;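 also: 0% = DMSO wells and 100% = marimastat wells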
ADAM10 ctr: ADAM10 inhibitors, counter-screen for ADAM17 exosite inhibitor project, biochemical, FRET, human ADAM10; AID 743256, 2014; shares compounds with ADAM17 inh; inhibition, % at 6.95 µM; recombinant ADAM10, EDANS/DABCYL FRET peptide cleavage, 3 h; 2,900 compounds, 47% hits;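 active = mean inhibition over the triplicate runs exceeds the activity threshold set in the earlier primary screen, cut at about 20% in these data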;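 also: 0% = DMSO wells and 100% = marimastat wells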
ADAM17 confirm: ADAM17 inhibitors, hit retest, confirmation, biochemical, QFRET peptide cleavage; shares compounds with ADAM17 inh; recombinant ADAM17, EDANS/DABCYL QFRET peptide cleavage; inhibition, % at 6.95 µM; 2,900 compounds, 65% hits;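 active = mean inhibition across replicates above the hit cutoff set in the primary screen, cut at about 8.5% in these data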;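 also: 0% = DMSO wells and 100% = marimastat wells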
PLCgamma1 ctr: PLC-gamma1 enzyme inhibitors, counter-screen for PLC-beta3 inhibitor project, biochemical, fluorescence. shares compounds with PLCg1 inh. purified PLC-gamma1, fluorogenic substrate. inhibition, % at 12.3 µM. 3,300 compounds, 3.1% hits. AID 743258, 2014
PLCb3 confirm: PLC-beta3 inhibitor confirmation, biochemical, fluorescence, purified enzyme; AID 743261, 2014; shares compounds with PLCg1 inh; fluorogenic substrate fluorescence; inhibition, % at 12.3 µM; 3,300 compounds, 1% hits; in the data active = inhibition above about 11%
Active calls of the source: *. Rule as the data show it, unless noted: active = inhibition above about 9.5%; inactive = the rest.

For Cc1ccccc1-c1cc(C(=O)NCc2ccc(OC(F)(F)F)cc2)n(CC2CC(c3cccnc3)=NO2)n1 (centres undefined) the results were PLC-beta3 inh 1.1, PLCg1 inh 11.4*, ADAM17 inh 10.3*, DDE Tn6 FP inh 1.0, ADAM10 inh 21.2*, Tn7 DDE FP -5.1, ADAM10 confirm 5.3, ADAM17 counter 3.2, ADAM10 ctr 25.4*, ADAM17 confirm 13.0*, PLCgamma1 ctr -3.2 and PLCb3 confirm -8.0.
For COc1ccc(C(CC(=O)c2ccccc2)CC(=O)c2ccccc2)cc1 the results were PLC-beta3 inh -3.8, PLCg1 inh 13.0*, ADAM17 inh 10.7*, DDE Tn6 FP inh 1.6, ADAM10 inh 20.4*, Tn7 DDE FP -6.9, ADAM10 confirm 2.3, ADAM17 counter 0.8, ADAM10 ctr 4.9, ADAM17 confirm 4.8, PLCgamma1 ctr 6.4 and PLCb3 confirm 3.5.
O=C1C[C@@H](C(=O)Nc2ccc(Cl)cc2)[C@@H](c2ccccc2)O1 was read as PLC-beta3 inh 0.5, PLCg1 inh -0.4, ADAM17 inh 2.0, DDE Tn6 FP inh -5.7, ADAM10 inh -0.4 and Tn7 DDE FP 0.5.
For Oc1ccc(C[C@H]2CN([C@@H](Cc3cccc(O)c3)CN3CCC[C@@H]3CN3C(=S)NC[C@@H]3Cc3ccccc3)C(=S)N2CC2CCCCC2)cc1 the results were PLC-beta3 inh 4.4, PLCg1 inh 10.0*, ADAM17 inh 14.3*, DDE Tn6 FP inh -0.3, ADAM10 inh 30.9*, Tn7 DDE FP -1.3, ADAM10 confirm 8.8, ADAM17 counter 2.5, ADAM10 ctr 49.1*, ADAM17 confirm 22.6*, PLCgamma1 ctr 7.1 and PLCb3 confirm 5.3.
Screening COC(=O)C[C@H]1CC[C@H]2[C@H](COc3ccc(NC(=O)Nc4ccccc4F)cc3C(=O)N2C)O1 returned PLC-beta3 inh 2.4, PLCg1 inh -0.4, ADAM17 inh 0.4, DDE Tn6 FP inh 2.9, ADAM10 inh 2.1 and Tn7 DDE FP -4.2.

Screening data (PubChem)
